# HGIII-sPLA2 inh: Blocks human group III sPLA2 activity | Q9NZ20 | QFRET BODIPY PC-A2 liposome hydrolysis, fluorescence | inhibition, % at 12.2 µM | 370,000 tested, 0.56% active | AID 743126;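 active means inhibition above mean plus 3 SD of compounds lying within the high and low control bounds, cut at about 19% in these data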;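 further: 0% = median of test compound wells and 100% = no enzyme DMSO wells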
# NTR1 ag: NTR1 (human) agonism | P30989 | NTR1-U2OS beta-arrestin-GFP spot imaging, agonist mode | activation, % at 20 µM | 330,000 tested, 0.17% active | AID 493036;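 active means activation at or above 40% of the spot to cytoplasm intensity ratio, with at least 20 cells analyzed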;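 further: 0% = DMSO without peptide and 100% = 100 nM NTR1 peptide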
# Target sequence (P30989 whole entry, looked up): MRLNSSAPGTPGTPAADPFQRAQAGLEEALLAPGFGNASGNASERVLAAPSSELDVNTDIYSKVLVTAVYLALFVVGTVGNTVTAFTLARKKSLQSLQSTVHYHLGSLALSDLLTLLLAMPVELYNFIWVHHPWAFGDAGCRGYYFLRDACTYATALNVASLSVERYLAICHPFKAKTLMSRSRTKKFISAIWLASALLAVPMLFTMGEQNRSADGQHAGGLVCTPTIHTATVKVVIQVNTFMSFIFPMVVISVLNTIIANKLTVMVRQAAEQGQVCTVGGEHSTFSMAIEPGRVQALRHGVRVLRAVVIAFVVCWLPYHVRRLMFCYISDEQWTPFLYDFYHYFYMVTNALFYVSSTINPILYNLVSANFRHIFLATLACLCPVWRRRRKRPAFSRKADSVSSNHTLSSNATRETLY
# MC4R ag barr: activates human MC4R beta-arrestin recruitment; P32245; U2OS MC4R beta-arrestin complementation, luminescence; percent of melanotan II response, DMSO zero; activation, % at 8.9 µM; 360,000 tested, 0.98% active; AID 540308;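 active means activation above a per-plate cutoff, the mean activation of sample wells on that plate plus 3 SD, cut at about 8% in these data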
# MC4R antag cAMP: antagonists of human melanocortin 4 receptor (MC4R) | P32245 | MC4R-expressing cells, MTII-stimulated cAMP, LANCE TR-FRET | inhibition, % at 6.5 µM | 360,000 tested, 0.48% active | AID 540295;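 active means inhibition above its plate's cutoff, the mean of tested wells on that plate plus 3 SD, cut at about 29% in these data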;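 further: 0% = Melanotan II alone and 100% = Melanotan II plus saturating MCL0020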
#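 material = U2OS cells stably expressing human melanocortin 4 receptor (MC4R) | also added = Melanotan II challenge | dosing = single nominal compound dose of 6.5 µM | detection = TR-FRET with Eu-cAMP and labeled anti-cAMP, 671 nm | replication = singlicate | timing = compound 30 min, challenge 1 h, detection 1 h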
# Exocytosis inh: lytic granule exocytosis inhibition. inhibition, % at 10 µM. 360,000 tested, 0.66% active. AID 651702. TALL-104 LAMP-1 surface exposure, flow cytometry; cells stimulated with thapsigargin and PMA;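 active means inhibition above about 55%, limit read from the data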
# A1 inh: inhibitors of the anti-apoptotic protein A1, read as caspase activation | MEF A1-2A-BIM cells, Caspase-Glo 3/7 luminescence, 3 h; percent of clofoctol response, vehicle zero | caspase activation, % (concentration not given with the values) | AID 2462 | 330,000 tested, 0.066% active;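 active means over half of replicate activation scores above 10%, or exactly half above 10 with the replicate mean above 10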
# U2OS cAMP counter: nonselective cAMP signaling inhibitor, MC4R antagonist counter-screen; shares compounds with MC4R antag cAMP; parental U2OS, forskolin cAMP, LANCE TR-FRET; inhibition, % at 6.5 µM; 1,600 tested, 26% active; AID 602193;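 active means mean inhibition over triplicates above the low-control well mean plus 3 SD, set per campaign, cut at about 13% in these data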;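 further: signal is single emission at 671 nm which falls as cellular cAMP rises; 0% = forskolin-stimulated wells and 100% = buffer without forskolin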
# MC4R antag conf: human MC4R cAMP antagonism confirmation | shares compounds with MC4R antag cAMP | AID 602195 | MC4R-expressing cells, MTII-stimulated cAMP, TR-FRET | 1,600 tested, 27% active | inhibition, % at 6.5 µM; in the data active means inhibition above about 29%;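 further: 0% = agonist stimulated wells alone and 100% = agonist stimulated wells plus saturating reference antagonist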
# * hit, by the source's call; x = no result shown; + = active, no number. This is a sample that favours compounds with a hit; in the whole collection about 2.5% have one here.
SMILES,HGIII-sPLA2 inh,NTR1 ag,MC4R ag barr,MC4R antag cAMP,Exocytosis inh,A1 inh,U2OS cAMP counter,MC4R antag conf
CC(C)Cc1nc2oc3c(Cl)ncnc3c2c2c1CCCC2,-2.1,34.2,-1.8,46.2*,24.6,0.3,13.9*,31.8*
Cc1ccc(-n2c(C)c([N+](=O)[O-])c3ccc(O)c(CN(C)C)c32)cc1,-30.1,0.4,-3.1,-1.6,-0.8,0.9,x,x
Cc1c(C(C)c2ccccc2O)c2ccccc2n1C (stereo not given),3.3,x,x,x,x,x,x,x
CCN(CC)P(=O)(Nc1cccc(C(F)(F)F)c1)c1ccc(N(C)C)cc1NC(=O)c1ccco1 (stereo not given),-1.9,0.5,1.4,34.5*,11.3,0.1,5.4,9.8
CN(c1ccc(OCC(=O)OCC(=O)Nc2ccccc2)cc1)S(=O)(=O)c1cccs1,-9.2,-1.5,-0.6,30.6*,-2.2,1.5,13.7*,36.7*
Cc1ccc(C(=O)NC2CCCCN(C(C)C)C2=O)cc1 (stereo not given),-3.6,x,x,x,x,x,x,x
COc1cc([N+](=O)[O-])ccc1NC(=S)NC(=O)CC(C)(C)C,9.6,3.8,-2.5,30.3*,15.0,0.3,6.0,32.3*
O=C(O)c1ccccc1C(=O)c1cccc2c(Br)cccc12,-8.4,x,-3.0,+,-7.4,x,+,+
COC(=O)c1ccc2c(=O)[nH]c(CCl)nc2c1,1.0,0.0,-0.9,29.5*,6.6,0.2,5.0,7.0
CCC[C@H]1[C@@H](NC(=O)C(c2ccccc2)c2ccccc2)CC[C@@]23CCCN2C(=O)CCC[C@@H]13,-22.2,x,x,x,x,x,x,x
CN1CCN(C(CNS(=O)(=O)c2ccc(Br)cc2)c2ccc3c(c2)OCO3)CC1 (stereo not given),-27.2,-1.4,0.9,-1.6,-2.7,-0.7,x,x
COc1ccc(C(C(=O)NC(C)(C)C)N(C(=O)CCC(=O)Nc2cc(C)on2)c2ccccc2F)cc1 (stereo not given),-6.8,2.5,1.6,30.1*,2.3,0.3,-1.0,-8.2
COc1ccc(N(CC(=O)NCc2ccco2)C(=O)CNS(=O)(=O)c2ccc(Cl)cc2)cc1,-17.0,-0.2,1.5,21.0,40.9,-0.5,x,x
O=C(CSc1ccc(-c2ccc(F)cc2)nn1)NCc1ccco1,-5.2,-1.5,-1.6,4.4,-2.8,-0.6,x,x
Cc1ccc(C)n1-c1ccc(-c2nnc3n2CCCCC3)s1,-10.3,-0.2,0.0,38.9*,3.8,0.1,17.2*,33.3*
Cc1cccc(NC(=O)c2cc3c(=O)n4ccccc4nc3n(CC(C)C)c2=N)c1,8.3,0.9,-1.4,7.4,23.5,0.4,x,x
CC(NC(=O)CN(c1cccc(C(F)(F)F)c1)S(=O)(=O)c1ccc(Cl)c([N+](=O)[O-])c1)c1ccccc1 (stereo not given),-7.7,14.1,6.2,31.2*,0.2,0.0,13.8*,41.9*
Nc1cc(C(=O)OCC(=O)NCCC2=CCCCC2)ccc1Cl,3.5,1.1,-0.8,6.2,-2.6,-1.1,x,x
O=C(Oc1ccccc1C(=O)Nc1ccccc1)c1ccc(Br)c([N+](=O)[O-])c1,-5.3,2.3,-1.0,35.8*,2.9,-0.3,11.8,18.2
COC(=O)c1ccc2c(=O)[nH]c(CN3c4ccccc4CC3C)nc2c1 (stereo not given),-3.3,0.5,-1.6,1.1,-2.2,0.8,x,x
O=C(NCC(c1ccco1)N1CCN(c2ccccc2)CC1)C(=O)NC1CCCC1 (stereo not given),7.3,0.2,0.0,2.4,4.3,0.1,x,x
O=C(Cn1cc(C(F)(F)F)ccc1=O)NC(c1ccccc1)c1ccccc1,-5.8,1.3,-0.8,36.1*,-3.5,0.6,4.4,8.6
O=C1NC[C@H](c2ccccc2)OC(=O)[C@H](Cc2ccc(F)cc2)C/C=C\C[C@H]1CC(=O)N(CCO)Cc1ccccc1,-6.0,7.8,1.3,39.3*,1.0,-1.2,-1.8,-6.0
CC(C)(N[C@@H](Cc1ccccc1)C(=O)NCCCc1ccccc1)C(=O)NCc1ccccc1,-15.1,x,x,x,x,x,x,x
CCN(CC)C(=O)CC[C@H]1CC[C@]2(CCCN(S(=O)(=O)C3CCCCC3)C2)O1,3.0,x,x,x,x,x,x,x
SMILES,HGIII-sPLA2 inh,NTR1 ag,MC4R ag barr,MC4R antag cAMP,Exocytosis inh,A1 inh,U2OS cAMP counter,MC4R antag conf
CC(C)(C)c1ccccc1NC(=O)Nc1nc(C(N)c2ccccc2)cs1 (stereo not given),3.1,x,0.0,4.7,10.0,x,x,x
Cc1ccc(NC(=O)CSc2nc3ccccc3c(=O)n2CCCC(=O)NCCCN2CCOCC2)cc1C,-6.0,-0.2,-2.1,-0.2,42.1,0.4,x,x
O=Cc1c(SCCO)nc2ccccn2c1=O,5.8,1.2,-1.3,-0.6,0.4,0.7,x,x
CN1C(=O)c2cc(NC(=O)Nc3ccccc3)ccc2OC[C@H]2O[C@@H](CC(=O)Nc3cc(F)ccc3F)CC[C@@H]21,-15.0,x,x,x,x,x,x,x
O=C(COC(=O)c1cnc(Cl)c(Cl)c1)NC1CCCCCC1,10.0,4.3,-5.2,29.2*,-1.3,x,26.8*,47.9*
COc1cccc(C(=O)N[C@H](C(=O)N2CCC[C@H]2C(=O)NC2CCCC2)C2CCCCC2)c1,0.7,x,x,x,x,x,x,x
O=C1CSC(c2cccnc2)N1Cc1cccnc1 (stereo not given),-5.3,0.9,0.2,29.4*,4.8,-0.2,3.1,11.8
CCOc1ccc(C(C)=O)cc1N1C(=O)C2C3C=CC(C3)C2C1=O (stereo not given),x,-0.5,-2.1,7.3,-4.4,-0.3,x,x
COc1cc(/C=N/NC(=O)c2cccnc2)ccc1OS(=O)(=O)c1ccc(C)cc1,-8.5,-1.0,-1.2,28.8*,2.1,-0.7,1.6,5.4
COC(=O)CSc1nc2ccccn2c(=O)c1C=O,2.8,2.7,-0.3,31.4*,0.2,-0.3,-0.2,-9.5
CC(=O)Oc1ccc2nc(-c3ccco3)oc(=O)c2c1,1.9,1.9,0.1,33.8*,15.7,-3.1,12.7,39.2*
Cc1cccc(N2CC(C(=O)Nc3ccc(S(=O)(=O)N4CCOCC4)cc3)CC2=O)c1 (stereo not given),-25.7,-0.5,1.8,30.4*,-0.9,1.2,1.4,5.2
CN(c1ccc(OCC(=O)OCC(=O)Nc2ccc(Br)cc2)cc1)S(=O)(=O)c1cccs1,-25.8,1.3,-0.8,29.4*,-2.4,2.0,9.8,30.6*
COc1cccc2cc3c(nc12)C[C@@H]1CCCC(=O)N2CCC[C@@]12C3,3.3,x,x,x,x,x,x,x
